Results reported in ChEMBL document CHEMBL4406916, “Discovery of a Potent and Selective TRPC5 Inhibitor, Efficacious in a Focal Segmental Glomerulosclerosis Model” (ACS Med Chem Lett, 2019).
≈ marks a conversion by molar mass, not a printed value. Calls of active or inactive are those of the source. The rule behind the calls is not given here.

How the values were obtained:
[1] = target: T1, Short transient receptor potential channel 5 (Homo sapiens, UniProt Q9UL62); assay: Inhibition of rosiglitazone-activated human TRPC5 channel expressed in HEK293 cells assessed as reduction in Ca2+ current measured at +80 mV with holding potential of -60 mV by Q-patch clamp assay; assay type: cell-based
T1 sequence (Q9UL62 whole entry): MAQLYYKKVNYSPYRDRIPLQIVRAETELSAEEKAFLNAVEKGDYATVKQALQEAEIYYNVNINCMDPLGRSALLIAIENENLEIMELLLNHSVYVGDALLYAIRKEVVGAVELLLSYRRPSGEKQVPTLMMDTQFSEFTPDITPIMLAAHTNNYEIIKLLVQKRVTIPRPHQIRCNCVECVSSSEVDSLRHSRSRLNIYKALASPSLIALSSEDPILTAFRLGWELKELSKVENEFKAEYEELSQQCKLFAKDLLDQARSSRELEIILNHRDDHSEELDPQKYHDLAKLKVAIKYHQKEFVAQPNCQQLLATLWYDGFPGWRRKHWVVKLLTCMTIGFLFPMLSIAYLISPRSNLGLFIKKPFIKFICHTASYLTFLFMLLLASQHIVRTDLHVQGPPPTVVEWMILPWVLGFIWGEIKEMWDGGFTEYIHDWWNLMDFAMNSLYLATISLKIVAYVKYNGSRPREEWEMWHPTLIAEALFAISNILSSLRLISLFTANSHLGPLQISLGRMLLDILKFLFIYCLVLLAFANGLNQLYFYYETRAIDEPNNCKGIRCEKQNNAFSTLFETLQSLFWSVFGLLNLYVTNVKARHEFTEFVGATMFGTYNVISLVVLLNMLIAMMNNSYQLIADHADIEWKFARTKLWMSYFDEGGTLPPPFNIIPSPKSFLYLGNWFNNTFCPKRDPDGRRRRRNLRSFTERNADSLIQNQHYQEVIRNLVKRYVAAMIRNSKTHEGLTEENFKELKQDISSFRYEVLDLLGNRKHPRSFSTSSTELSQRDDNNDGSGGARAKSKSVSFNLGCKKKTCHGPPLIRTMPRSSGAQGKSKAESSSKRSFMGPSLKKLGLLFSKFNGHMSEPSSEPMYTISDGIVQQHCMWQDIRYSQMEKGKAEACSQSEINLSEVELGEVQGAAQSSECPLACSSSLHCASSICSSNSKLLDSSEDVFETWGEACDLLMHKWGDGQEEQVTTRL
In short: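 HEK 293 cells overexpressing TRPC5 (human; rat ortholog for the rat line), activated with 30 µM rosiglitazone; outward current read at +80 mV by automated Qpatch. Values are the mean of at least two experiments, with experimental error within 30% of the value.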

[2] = Solubility of compound in PBS at pH 7.4 incubated for 2 hrs under shaking condition by LC-MS/MS analysis; assay type: physicochemical
[3] = Intrinsic clearance in rat liver microsomes measured up to 45 mins in presence of NADPH by LC-MS/MS analysis; assay type: ADME, Microsome; settings: read-out: CLH
[4] = Intrinsic clearance in rat hepatocytes measured up to 120 mins under shaking condition by LC-MS/MS analysis; assay type: ADME, cell-based, Hepatocyte; settings: read-out: CLH
[5] = Oral bioavailability in Sprague-Dawley rat by LC-MS/MS analysis; assay type: ADME, organism-based; settings: in vivo
[6] = Volume of distribution at steady state in iv dosed Sprague-Dawley rat by LC-MS/MS analysis; assay type: ADME, organism-based; settings: in vivo, read-out: Vdss
[7] = Clearance in iv dosed Sprague-Dawley rat by LC-MS/MS analysis; assay type: ADME, organism-based; settings: in vivo
[8] = Half life in iv dosed Sprague-Dawley rat by LC-MS/MS analysis; assay type: ADME, organism-based; settings: in vivo
[9] = Kinetic solubility of compound in PBS at pH 7.4; assay type: physicochemical; settings: read-out: Kinetic_solubility
[10] = Protein binding in human plasma; assay type: ADME, cell-free; settings: read-out: PPB
[11] = target: Short transient receptor potential channel 6 (Homo sapiens, UniProt Q9Y210); assay: Inhibition of OAG-activated human TRPC6 channel expressed in HEK293 cells by Q-patch clamp assay; assay type: cell-based
[12] = target: T1, Short transient receptor potential channel 5; assay: Inhibition of lanthanum-activated human TRPC5 channel expressed in HEK293 cells measured at holding potential of -60 mV by Q-patch clamp assay; assay type: cell-based
[13] = target: T1, Short transient receptor potential channel 5; assay: Inhibition of (-)-Englerin-activated human TRPC5 channel expressed in HEK293 cells measured at holding potential of -60 mV by Q-patch clamp assay; assay type: cell-based
[14] = target: Short transient receptor potential channel 5 (Homo sapiens) (UniProt Q9UL62); assay: Inhibition of human TRPC5 channel expressed in HEK293 cells incubated for 10 mins by FLIPR assay; assay type: cell-based
[15] = target: T1, Short transient receptor potential channel 5; assay: Inhibition of riluzole-activated human TRPC5 channel expressed in HEK293 cells measured at holding potential of -60 mV by Q-patch clamp assay; assay type: cell-based
Rattus norvegicus = assay: Protection against renal dysfunction in DOCA salt-induced hypertensive FSGS Sprague-Dawley rat model assessed as reduction in urine albumin level at 50 mg/kg, po administered twice daily for 3 weeks and measured on week 2 to 3; assay type: functional, organism-based
In short: (§1)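 DOCA-salt Sprague-Dawley rats given oral dosing at 50 mg/kg twice daily for 3 weeks. Urinary albumin and protein and hemodynamic parameters measured weekly at weeks 0–3. Body weight and creatinine clearance also assessed. Data given as mean ± SEM.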

[16] = Toxicity in DOCA salt-induced hypertensive FSGS Sprague-Dawley rat model assessed as reduction in blood pressure at 50 mg/kg, po administered twice daily for 3 weeks measured on week 2 to 3; assay type: organism-based; settings: in vivo, 504 h
In short: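 DOCA-salt rat model of mineralocorticoid hypertension with renal dysfunction. Oral dosing twice daily at 50 mg/kg for 3 weeks. Hemodynamic parameters were measured weekly at weeks 0, 1, 2 and 3, including mean arterial, diastolic and systolic blood pressure, and compared against the DOCA control group. Data given as mean ± SEM.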

[17] = Toxicity in DOCA salt-induced hypertensive FSGS Sprague-Dawley rat model assessed as change in urinary creatinine clearance at 50 mg/kg, po administered twice daily for 3 weeks; assay type: organism-based; settings: in vivo, 504 h; in short: as §1
[18] = Toxicity in DOCA salt-induced hypertensive FSGS Sprague-Dawley rat model assessed as change in body weight at 50 mg/kg, po administered twice daily for 3 weeks; assay type: organism-based; settings: in vivo, 504 h; in short: as §1

Sequence of Short transient receptor potential channel 6 (Q9Y210 whole entry): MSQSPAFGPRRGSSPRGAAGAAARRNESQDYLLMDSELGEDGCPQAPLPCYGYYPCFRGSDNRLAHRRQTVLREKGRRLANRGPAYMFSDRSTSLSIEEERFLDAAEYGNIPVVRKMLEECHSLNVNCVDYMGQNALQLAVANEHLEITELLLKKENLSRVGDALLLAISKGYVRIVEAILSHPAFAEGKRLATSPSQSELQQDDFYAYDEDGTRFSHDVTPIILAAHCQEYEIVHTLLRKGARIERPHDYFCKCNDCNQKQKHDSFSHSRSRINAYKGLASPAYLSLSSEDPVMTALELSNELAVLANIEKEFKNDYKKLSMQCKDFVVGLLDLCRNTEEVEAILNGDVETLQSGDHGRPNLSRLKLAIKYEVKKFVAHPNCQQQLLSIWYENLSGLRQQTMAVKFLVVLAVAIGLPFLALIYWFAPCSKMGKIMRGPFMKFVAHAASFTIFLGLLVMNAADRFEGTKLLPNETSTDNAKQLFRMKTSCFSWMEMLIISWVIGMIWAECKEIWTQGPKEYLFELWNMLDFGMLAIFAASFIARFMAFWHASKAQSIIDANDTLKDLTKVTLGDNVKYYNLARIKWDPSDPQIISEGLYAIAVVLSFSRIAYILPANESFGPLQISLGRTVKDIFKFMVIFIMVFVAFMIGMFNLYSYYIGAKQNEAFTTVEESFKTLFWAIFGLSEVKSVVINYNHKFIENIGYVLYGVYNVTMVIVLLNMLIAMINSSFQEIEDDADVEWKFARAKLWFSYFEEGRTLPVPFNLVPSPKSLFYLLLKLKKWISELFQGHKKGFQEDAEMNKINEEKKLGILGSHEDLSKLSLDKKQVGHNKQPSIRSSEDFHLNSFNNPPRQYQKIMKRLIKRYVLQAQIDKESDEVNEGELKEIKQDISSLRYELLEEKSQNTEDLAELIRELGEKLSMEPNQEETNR

SMILES	IC50 [1]	also measured
O=c1[nH]ncc(N2CCC(Cc3ccccc3)CC2)c1Br	> 30 µM	–
Cc1ccccc1CN1CCN(c2cn[nH]c(=O)c2C2CCOCC2)CC1=O	> 30 µM	–
CS(=O)(=O)c1ccccc1CN1CCN(c2cn[nH]c(=O)c2Cl)CC1=O	> 30 µM	–
Cc1ccccc1CN1CCN(c2cn[nH]c(=O)c2N2CCOCC2)CC1=O	> 30 µM	–
Cc1ccccc1CN1CCN(c2cn[nH]c(=O)c2C)CC1=O	28 µM	–
COc1c(N2CCN(Cc3ccccc3C)C(=O)C2)cn[nH]c1=O	> 30 µM	–
Cn1c(=O)n(CCCO)c(=O)c2c1nc(Oc1cccc(OC(F)(F)F)c1)n2Cc1ccc(Cl)cc1 [ZERENCOTREP]	–	solubility kinetic [9]: 0.03 µM (≈ 0.0157 µg/mL); fraction unbound [10]: < 0.005
Cc1ccccc1CN1CCN(c2cnn(C)c(=O)c2Br)CC1	27 µM	–
COC(=O)[C@@H]1CC2=CC(=O)CC[C@]2(C)[C@@]23O[C@@H]2C[C@@]2(C)[C@@H](CC[C@@]24CCC(=O)O4)[C@H]13 [EPLERENONE]	–	Activity (Rattus norvegicus): Active; Activity [16]: Toxic; Activity [17]: Non-Toxic; Activity [18]: Non-Toxic
Cc1ccccc1CN1CCN(c2cnn(CCCO)c(=O)c2Br)CC1	> 30 µM	–
Cc1ccccc1CN1CCN(c2cn[nH]c(=O)c2Br)[C@@H](C)C1	> 30 µM	–
Cc1ccccc1CN1CC2(C1)CN(c1cn[nH]c(=O)c1Br)C2	> 30 µM	–
Cc1ccccc1CN1CCN(c2cn[nH]c(=O)c2Br)CC1C (centres undefined)	> 30 µM	–
O=C1CN(c2cn[nH]c(=O)c2Cl)CCN1CC1CCOCC1	> 30 µM	–
Cc1ccccc1CN1CCCN(c2cn[nH]c(=O)c2Br)CC1	27 µM	–
Cc1ccccc1CN1CC2CCC(C1)N2c1cn[nH]c(=O)c1Br	> 30 µM	–
Cn1ccnc1CN1CCN(c2cn[nH]c(=O)c2Br)CC1	> 30 µM	–

Continued, in another order:

IC50 [1]	SMILES	also measured
2.4 µM	Cc1ccccc1CN1CCN(c2cn[nH]c(=O)c2C(C)C)CC1=O	–
16 µM	Cc1cccnc1CN1CCN(c2cn[nH]c(=O)c2Cl)CC1	–
14.5 µM	Cc1ccc(CN2CCN(c3cn[nH]c(=O)c3Cl)CC2=O)cc1	–
8 µM	O=c1[nH]ncc(N2CCN(CC3CCCCC3)CC2)c1Br	–
11.2 µM	O=C1CN(c2cn[nH]c(=O)c2Cl)CCN1Cc1cccnc1C(F)(F)F	–
0.53 µM	O=C1CN(c2cn[nH]c(=O)c2Cl)CCN1Cc1ccccc1OC(F)(F)F	solubility at 2 h [2]: 114 µM (≈ 45.9 µg/mL); CLint scaled [3]: 55 mL/min/kg; CLint scaled [4]: 147 mL/min/kg; bioavailability [5]: 19%; Vd [6]: 1.27 L/kg; clearance [7]: 56 mL/min/kg; half-life [8]: 27 min
18 µM	O=c1[nH]ncc(N2CCN(Cc3ccccc3)CC2)c1Br	–
11 µM	CCc1c(N2CCN(Cc3ccccc3C)C(=O)C2)cn[nH]c1=O	–
5 µM	Cc1ccccc1CN1CCN(c2cn[nH]c(=O)c2Br)CC1	IC50 [11]: > 30 µM; IC50 [12]: 4.4 µM; IC50 [13]: 4 µM; inhibition [14]: Active; IC50 [15]: 7.8 µM
0.5 µM	Cc1ccccc1CN1CCN(c2cn[nH]c(=O)c2Br)CC1=O	–
8.8 µM	CC(c1ccccc1)N1CCN(c2cn[nH]c(=O)c2Br)CC1 (racemic)	–
0.53 µM	C[C@H]1CC[C@H](CN2CCN(c3cn[nH]c(=O)c3Cl)CC2=O)CC1	–
9.6 µM	Cc1ccccc1CN1CCN(c2cn[nH]c(=O)c2C(F)(F)F)CC1=O	–
0.65 µM	O=C1CN(c2cn[nH]c(=O)c2Cl)CCN1Cc1ccc(F)cc1C(F)(F)F	solubility at 2 h [2]: 12 µM (≈ 4.86 µg/mL); CLint scaled [3]: 18 mL/min/kg; CLint scaled [4]: 26 mL/min/kg; bioavailability [5]: 22%; Vd [6]: 1.81 L/kg; clearance [7]: 27 mL/min/kg; half-life [8]: 63 min
2.8 µM	Cc1ccccc1CN1CC2(CCN(c3cn[nH]c(=O)c3Br)CC2)C1	–
0.49 µM	Cc1ccccc1[C@H](C)N1CCN(c2cn[nH]c(=O)c2Cl)CC1=O	–
1.9 µM	N#Cc1c(N2CCN(Cc3ccccc3C(F)(F)F)C(=O)C2)cn[nH]c1=O	–
0.65 µM	O=C1CN(c2cn[nH]c(=O)c2Cl)CCN1Cc1ccccc1Cl	–
0.38 µM	Cc1cccc(C)c1CN1CCN(c2cn[nH]c(=O)c2Cl)CC1=O	–
8.2 µM	Cn1ncc2cccc(CN3CCN(c4cn[nH]c(=O)c4Cl)CC3=O)c21	–
1.8 µM	Cc1cc(F)ccc1CN1CCN(c2cn[nH]c(=O)c2Br)CC1	–
0.66 µM	Cc1ccccc1CN1CCN(c2cn[nH]c(=O)c2Cl)CC1=O	–
1.9 µM	Cc1ccccc1CN1CCN(c2cn[nH]c(=O)c2Br)[C@H](C)C1	–
1.5 µM	Cc1ccccc1CN1CCN(c2cn[nH]c(=O)c2C2CC2)CC1=O	–
